Experimental data reported in ChEMBL document CHEMBL1145200, “4-Benzyl and 4-benzoyl-3-dimethylaminopyridin-2(1H)-ones: in vitro evaluation of new C-3-amino-substituted and C-5,6-alkyl-substituted analogues against clinically important HIV mutant strains” (J Med Chem, 2005).

Tests used:
[1] = tested on: Human immunodeficiency virus 1; experiment: In vitro inhibitory concentration against HIV-1 Y181C mutant strain; assay type: functional, organism-based
Summary of the method: (§1)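 MT4 human T-lymphoblastoid cells, grown in RPMI 1640 with 10% fetal calf serum and antibiotics at 37 °C under 5% CO2. Mutant HIV-1 strains were added at 200 CCID50/well with 30 000 cells/well across a compound concentration range. After 5 days at 37 °C, viability was read by MTT colorimetry. EC50 is the concentration giving 50% infection relative to the drug-free control.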

[2] = tested on: Human immunodeficiency virus 1; experiment: In vitro inhibitory concentration value against HIV K103N and Y181C mutant strain; assay type: functional, organism-based; summary of the method: as §1
[3] = tested on: Human immunodeficiency virus 1; experiment: In vitro inhibitory concentration against HIV L100I and K103N mutant strain; assay type: functional, organism-based; summary of the method: as §1
[4] = tested on: Human immunodeficiency virus 1; experiment: Selective index value (ratio of CC50 to IC50 value)against HIV LAI cell line; assay type: functional
Summary of the method: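 Ratio of CC50 to IC50 against LAI. CC50 came from mock-infected MT4 cultures (30 000 cells/well) given the same compound concentration range, run in parallel with LAI-infected cultures (200 CCID50/well). Incubation was 5 days at 37 °C in 5% CO2, with MTT viability read-out.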

[5] = tested on: Human immunodeficiency virus 1; experiment: In vitro inhibitory concentration against HIV F227L and V106A mutant strain; assay type: functional, organism-based; summary of the method: as §1
[6] = tested on: Human immunodeficiency virus 1; experiment: In vitro inhibitory concentration against HIV K101E and K103N mutant strain; assay type: functional, organism-based; summary of the method: as §1
[7] = tested on: Human immunodeficiency virus 1; experiment: In vitro inhibitory concentration against HIV E138K mutant strain; assay type: functional, organism-based; summary of the method: as §1
[8] = tested on: Human immunodeficiency virus 1; experiment: In vitro inhibitory concentration against HIV F227C mutant strain; assay type: functional, organism-based; summary of the method: as §1
[9] = tested on: Human immunodeficiency virus 1; experiment: In vitro inhibitory concentration against HIV G190A mutant strain; assay type: functional, organism-based; summary of the method: as §1
[10] = tested on: Human immunodeficiency virus 1; experiment: In vitro inhibitory concentration against HIV G190S mutant strain; assay type: functional, organism-based; summary of the method: as §1
[11] = tested on: Human immunodeficiency virus 1; experiment: In vitro inhibitory concentration against HIV K101E mutant strain; assay type: functional, organism-based; summary of the method: as §1
[12] = tested on: Human immunodeficiency virus 1; experiment: In vitro inhibitory concentration against HIV K103N mutant strain; assay type: functional, organism-based; summary of the method: as §1
[13] = tested on: Human immunodeficiency virus 1; experiment: In vitro inhibitory concentration against HIV L100I mutant strain; assay type: functional, organism-based; summary of the method: as §1
[14] = tested on: Human immunodeficiency virus 1; experiment: In vitro inhibitory concentration against HIV V106A mutant strain; assay type: functional, organism-based; summary of the method: as §1
[15] = tested on: Human immunodeficiency virus 1; experiment: In vitro inhibitory concentration against HIV V179E mutant strain; assay type: functional, organism-based; summary of the method: as §1
[16] = tested on: Human immunodeficiency virus 1; experiment: In vitro inhibitory concentration against HIV Y188L mutant strain; assay type: functional, organism-based; summary of the method: as §1
[17] = tested on: Human immunodeficiency virus 1; experiment: In vitro inhibitory concentration against HIV LAI cell line; assay type: functional, organism-based; conditions: Human immunodeficiency virus 1, LAI
Summary of the method: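 HIV-1 LAI was added at 200 CCID50/well to MT4 human T-lymphoblastoid cells (30 000 cells/well) across a concentration range of compound. Cells were grown in RPMI 1640 with 10% fetal calf serum and antibiotics. After 5 days at 37 °C in 5% CO2, cell viability was read by MTT colorimetry. EC50 was the concentration giving 50% infection versus the drug-free control.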

Structure (SMILES) | IC50 [1] [nM] | IC50 [2] [nM] | IC50 [3] [nM] | SI [4] | IC50 [5] [nM] | IC50 [6] [nM] | IC50 [7] [nM] | IC50 [8] [nM] | IC50 [9] [nM] | IC50 [10] [nM] | IC50 [11] [nM] | IC50 [12] [nM] | IC50 [13] [nM] | IC50 [14] [nM] | IC50 [15] [nM] | IC50 [16] [nM] | IC50 [17] [nM]
CCc1c(C)[nH]c(=O)c(N(C)CCOC)c1Cc1cccc(C)c1 | 794 | 10000 | 794 | 10000 | 3980 | 100 | 8 | 790 | 100 | 39 | 16 | 79 | 6 | 63 | 4 | 398 | 1
CCc1c(C)[nH]c(=O)c(N(C)CC)c1Cc1cc(C)cc(C)c1 | 316 | 3120 | 598 | 3980 |  | 139 | 63 | 1120 | 63 | 316 | 79 | 79 | 63 | 316 | 32 | 1260 | 8
CCc1c(C)[nH]c(=O)c(N(C)CC)c1Cc1cccc(/C=C/C#N)c1 | 32 | 199 | 200 | 10000 | 3160 | 158 | 6 | 794 | 10 | 125 | 6 | 6 | 10 | 8 | 2 | 251 | 1
COCCCc1c(C)nc(O)c(N(C)C)c1C(=O)c1cccc(C)c1 | 160 | 200 | 63 | 1260 | 40 | 158 | 20 | 631 | 16 | 32 | 32 | 126 | 20 | 40 | 8 | 158 | 8
CCc1c(C)[nH]c(=O)c(N(C)C)c1Cc1cc(C)cc(C)c1 | 100 | 794 |  | 12600 |  |  |  |  | 63 |  | 16 | 32 | 50 | 40 |  | 251 | 
CCc1c(C)[nH]c(=O)c(N(C)C)c1C(=O)c1cc(C)cc(C)c1 | 63 | 158 | 40 | 2510 | 398 | 13 | 5 | 631 | 13 | 4 | 8 | 10 | 6 | 6 | 2 | 158 | 
CCc1c(C)nc(O)c(N(C)CCOC)c1C(=O)c1cccc(C)c1 | 631 | 2810 | 17 | 79400 | 251 | 15 | 3 | 224 | 3 | 3 | 3 | 20 | 8 |  | 1 | 1260 | 1
O=C1Nc2ccc(Cl)cc2[C@@](C#CC2CC2)(C(F)(F)F)O1 [EFAVIRENZ] |  |  | 10000 |  | 25 |  | 2 |  | 10 | 251 | 6 |  | 40 | 40 | 5 |  | 
